PRMT1 FP inh – PRMT1 (human) inhibition, primary screen; Q99873; recombinant PRMT1, activity-based probe fluorescence polarization; inhibition, % at 2.79 µM; 1.3% of 370,000 active; AID 652257;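 active = inhibition above about 21% made by adding two undisclosed values, limit read from the data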
SIAE inh – human SIAE inhibition, primary screen; 0.69% of 370,000 active; AID 1053197; inhibition, % at 9.66 µM; SIAE FP-Rh probe binding, fluorescence polarization;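 active = inhibition above a cutoff: mean of compounds within the control limits plus 3 SD of those, cut at about 17% in these data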;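 note: 0% = plate median of compound wells and 100% = probe without SIAE protein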
rCAG RNA binder – molecules binding r(CAG) RNA repeats; r(CAG) RNA repeat, TO-PRO-1 dye displacement fluorescence; inhibition, % at 3 µM; 1.3% of 370,000 active;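 active = inhibition above the plate cutoff, the mean of all test compounds on that plate plus 3 SD, cut at about 35% in these data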;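 note: 0% = DMSO alone and 100% = 100 µM mitoxantrone as full dye displacement; higher means more dye released from RNA so lower well fluorescence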
ABHD4 inh – inhibits mouse alpha/beta hydrolase domain 4 | AID 720543 | Q8VD66 | purified mABHD4, FP-Rh probe fluorescence polarization | 0.54% of 370,000 active | inhibition, % at 8.92 µM;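 active = inhibition exceeding the mean over every tested compound plus 3 SD, cut at about 30% in these data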;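 note: 0% = plate median of compound wells and 100% = S159A mutant with DMSO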
Target sequence (Q8VD66 whole entry, looked up, the tested form may be a part): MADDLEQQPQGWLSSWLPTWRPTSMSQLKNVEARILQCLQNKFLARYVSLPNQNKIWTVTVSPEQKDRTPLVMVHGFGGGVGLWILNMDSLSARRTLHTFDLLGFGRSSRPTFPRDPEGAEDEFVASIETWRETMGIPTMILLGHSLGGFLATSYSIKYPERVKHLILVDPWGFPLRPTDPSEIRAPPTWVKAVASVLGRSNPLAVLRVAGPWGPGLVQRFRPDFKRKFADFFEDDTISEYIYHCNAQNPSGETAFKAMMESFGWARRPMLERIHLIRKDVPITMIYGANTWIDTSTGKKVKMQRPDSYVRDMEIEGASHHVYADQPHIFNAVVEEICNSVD
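Material: mouse ABHD4 enzyme, wild type; Benchmarks: S159A mutant high control, sample median low control; Buffer or medium: HEPES pH 7.0, NaCl, Pluronic buffer; Signal: fluorescence polarization; Read-out: percent inhibition of probe binding, normalized to plate controls; Timing: pre-incubation 45 min, probe exposure 60 min, at 25 °C; Dosing: 8.92 µM, single dose.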
HTRA1 inh – inhibitors of human serine peptidase HTRA1; Q92743; recombinant HTRA1, FP-rhodamine activity-based probe, fluorescence polarization; inhibition, % at 5.96 µM; 0.5% of 340,000 active; AID 504803; in the data active = inhibition above about 36%;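 note: 0% = enzyme with DMSO and 100% = wells lacking enzyme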
ABHD4 confirm – ABHD4 (mouse) inhibition, FP confirmation | purified mABHD4, FP-Rh probe fluorescence polarization | shares compounds with ABHD4 inh | inhibition, % at 8.92 µM | 55% of 1,800 active | AID 720658;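 active = mean inhibition across replicates above the hit cutoff set in the primary screen, cut at about 30% in these data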;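 note: 0% = wild-type ABHD4 with DMSO and 100% = catalytically dead S159A mutant with DMSO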
SIAE confirm – confirmation of human SIAE inhibitors; shares compounds with SIAE inh; SIAE FP-Rh activity-based probe, fluorescence polarization; inhibition, % at 9.66 µM; 13% of 2,300 active;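 active = mean inhibition of the replicates above the hit cutoff set in the primary screen, cut at about 17% in these data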;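 note: 0% = SIAE with DMSO and probe and 100% = probe without SIAE; inhibitors lower polarization as more probe stays unbound to SIAE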
* hit, by the source's call; nt = no result shown; ! = a repeat was not active. Hits are enriched below; roughly 3.3% of the tested compounds scored in any of these assays.

SMILES | PRMT1 FP inh | SIAE inh | rCAG RNA binder | ABHD4 inh | HTRA1 inh | ABHD4 confirm | SIAE confirm
O=C(O)COc1ccccc1/C=N/NC(=O)c1cc2ccccc2cc1O | 18 | 48* | 21 | 37* | 14 | 12 | 53*
Cc1cccn2cc(CNc3ccccc3)nc12 | -3 | 2 | -1 | 2 | 4 | nt | nt
CCNC(=O)n1nccc1C(C)Oc1ccccc1 (stereo not drawn) | -1 | -5 | -2 | 2 | 5 | nt | nt
CCOc1ccccc1C(=O)NCC(=O)OCc1csc(CC(=O)Nc2ccc(C)cc2)n1 | 3 | -19 | 9 | 36* | -32 | 7 | nt
Nc1nc(N)c2cc(CNc3ccc(Cl)c(Cl)c3)ccc2n1 | 3 | 39* | 28 | 38* | -6 | 36* | 46*
COc1ccc(-c2nc(CS(=O)CC(=O)NCc3ccc(F)cc3)c(C)o2)cc1 (stereo not drawn) | 1 | 6 | 0 | -1 | -9 | nt | nt
COc1ccc(/C=N/c2c(-c3ccco3)nc3ccccn23)cc1OC | 17 | 25* | 6 | 44* | 26 | 3 | 7
Cc1cccc(C)c1NC(=O)C1(C)CSCC(=O)N1CCCn1ccnc1 (stereo not drawn) | -1 | 4 | 2 | 0 | nt | nt | nt
CCCCc1c(O)nc(SCC(=O)O)[nH]c1=O | 7 | 0 | 6 | 5 | 1 | nt | nt
CCc1cc(=O)oc2cc(C)cc(OCC(=O)N3CCC(C(=O)O)CC3)c12 | 1 | 6 | 1 | 7 | 1 | nt | nt
COc1ccc(/C=C2\C(=O)N(c3c(Cl)cc(Cl)cc3Cl)N=C2NC(=O)c2cccc([N+](=O)[O-])c2)cc1 | nt | nt | nt | nt | 6 | nt | nt
O=C(CNC(=O)c1ccccc1F)OCn1nnc2ccccc2c1=O | 4 | -3 | 1 | 5 | 4 | nt | nt
Cc1cc2cc(CNC(=O)c3ccc(S(=O)(=O)N4CCCCC4)cc3)ccc2n1C | 6 | 35* | 19 | 87* | -6 | -11 | -13
CN(CC(=O)Nc1cccc(F)c1)C(=O)c1ccccc1CCc1ccccc1 | -2 | 4 | 0 | 36* | -37 | -20 | nt
C=C(C)C(=O)Oc1ccc(N=Nc2ccc(C)cc2)ccc1=O | 8 | 18* | 28 | 50* | nt | 59* | 6
O=C(O)c1cc(NN=Nc2ccc(Br)cc2)cc([N+](=O)[O-])c1 | 6 | -7 | 17 | 68* | -5 | 67* | nt
Nc1cc(Cl)nc(N/N=C/c2c(O)ccc3ccccc23)n1 | 2 | 19* | 29 | 32* | 29 | 27 | 10
COCc1[nH]nc2c1C(c1ccccc1)N(Cc1ccccc1)C2=O (stereo not drawn) | -5 | -4 | 1 | -3 | nt | nt | nt
CC(=O)NC12CC3CC(C1)CC(C(=O)N(C)CC(=O)Nc1cccc(F)c1)(C3)C2 | -3 | 12 | 2 | 4 | 2 | nt | nt
Cc1ccc(/C=C2\SC(=S)N(C3CCS(=O)(=O)C3)C2=O)o1 (stereo not drawn) | 21 | 5 | 24 | 34* | 14 | -7 | nt
C=CCn1c(COc2cccc(C)c2)nnc1SCC(=O)c1c[nH]c2c(CC)cccc12 | -2 | 2 | 4 | -1 | -2 | nt | nt
O=C(/C=C/c1ccco1)NC(=S)Nc1ccc(N2CCCC2)cc1 | 25* | 18* | 23 | 37* | 25 | 9 | 7
COc1ccccc1/C=C/C(=O)c1ccc(Cl)cc1 | 0 | 0 | 0 | -3 | -20 | nt | nt
CCNc1ccccc1CP(=O)(c1ccccc1)c1ccccc1O (stereo not drawn) | 75* | 35* | 9 | 77* | nt | 46* | 12
Cc1cc2ccccc2n1CCNC(=O)Cc1cccc2ccccc12 | 1 | 22* | 11 | 46* | 36 | -18 | -2
SMILES | PRMT1 FP inh | SIAE inh | rCAG RNA binder | ABHD4 inh | HTRA1 inh | ABHD4 confirm | SIAE confirm
Oc1ccc2ccccc2c1N=Nc1ccccn1 | 3 | 2 | 8 | 50* | 14 | 53* | nt
CC/C(=C\C(=O)c1ccncc1)Nc1ccc(O)cc1 | 15 | 22* | -4 | 75* | 22 | 38* | 5
CCN(CC)c1ccc(Nc2nc(-c3cccnc3)cs2)cc1 | 6 | 9 | 2 | 30* | 35 | 35* | nt
Cc1cccc(C)c1NC(=O)C1c2ccccc2OCC(=O)N1Cc1ccccc1 (stereo not drawn) | 0 | 3 | 1 | 0 | nt | nt | nt
COC(=O)[C@H](CC(C)C)N(CCCc1cn(Cc2ccc(C)cc2)nn1)S(=O)(=O)c1ccccc1Br | -1 | 8 | 2 | -1 | nt | nt | nt
CC(C)CCN1C(=O)c2cccc3c(N)ccc(c23)C1=O | 158* | 14 | -452 | 50* | 14 | 62* | nt
O=C(O)c1ccc(NCCc2ccc(Cl)cc2)c([N+](=O)[O-])c1 | 5 | -2 | 14 | 57* | -7 | 53* | nt
COc1ccc2c(C)c(C(=O)N3CCN(Cc4ccccc4)CC3)oc2c1 | 0 | -3 | -7 | -4 | -8 | nt | nt
CC(C)Nc1nc2ccccc2c(=O)[nH]1 | -2 | 4 | -1 | 1 | 0 | nt | nt
Cc1csc(N/N=C/c2ccc(O)c([N+](=O)[O-])c2)n1 | 48* | 17* | 28 | 50* | 20 | 83* | -3
Cc1cccc(C(=O)OC(C)C(=O)NCC2CCCCC2)c1O (stereo not drawn) | -2 | 3 | 1 | 5 | 7 | nt | nt
COC(=O)Nc1ccc2c(c1)OCO2 | 2 | 3 | 5 | 4 | 10 | nt | nt
CC1(C)Oc2cc(N)c([N+](=O)[O-])cc2O1 | 15 | 6 | 2 | 41* | 7 | -11 | nt
Cc1ccn2c(NC3CCCCC3)c(-c3cccc(SC4CCCCC4)c3)nc2c1 | 2 | 7 | 11 | 31*! | -15 | 25 | nt
CCCCNc1ncnc2c1nnn2Cc1ccccc1Cl | -5 | 0 | -6 | 4 | 1 | nt | nt
Cc1cc2c(c(=O)o1)C(c1ccc([N+](=O)[O-])o1)C(C#N)=C(N)O2 (stereo not drawn) | 6 | 23* | -3 | 32* | nt | -11 | 0
Cc1cccc2c1NC(=O)/C2=C\C(=O)c1cccs1 | 2 | 5 | 17 | 13 | -4 | nt | nt
COc1ccc(-n2ccnc(SCC(=O)NC3CCCC3)c2=O)cc1OC | 8 | -4 | 0 | -5 | -1 | nt | nt
Cc1cc(/C=C2/C(=O)NN(c3ccccc3)C2=O)c(C)n1-c1ccc(O)cc1 | 0 | 1 | 28 | 34* | 3 | 27 | nt
CCCCC1OC2(C)OC(=N)C1(C#N)C(C#N)(C#N)C2c1ccccc1 (stereo not drawn) | 18 | 38* | 1 | 30* | 6 | 10 | 2
COc1ccc(/C=N/NC(=O)c2ccc(C)cc2)cc1CN1CCN(c2ccc(F)cc2)CC1 | nt | nt | nt | nt | -6 | nt | nt

Screening results from PubChem.
